Source: ChEMBL document CHEMBL1132311, “Design and synthesis of isoxazoline derivatives as factor Xa inhibitors. 1” (J Med Chem, 1999)

Tests used:
[1] = target: T1, Serine protease 1 (Homo sapiens, UniProt P07477); experiment: The binding affinity was measured towards human purified trypsin
How it was run: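 Human purified enzymes, microtiter format; 0.1 M sodium phosphate, 0.2 M NaCl, 0.5% PEG 6000, pH 7.0. Compound at 10 to 0.00316 µM (eight half-log steps). Absorbance at 405 nm read for 30 min; rates vs uninhibited controls give % activity, Ki calculated from substrate concentration and Km. Duplicate runs with the same internal standards.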

[2] = target: Coagulation factor X (Homo sapiens, UniProt P00742); experiment: Binding affinity to purified human coagulation factor Xa (FXa)
Coagulation factor X, sequence (P00742 41-179 limits assumed): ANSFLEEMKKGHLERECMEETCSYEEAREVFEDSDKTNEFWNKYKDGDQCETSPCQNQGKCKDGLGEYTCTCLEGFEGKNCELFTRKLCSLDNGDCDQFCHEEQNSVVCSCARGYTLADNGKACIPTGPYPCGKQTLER
Coagulation factor X, sequence (P00742 235-488 limits assumed): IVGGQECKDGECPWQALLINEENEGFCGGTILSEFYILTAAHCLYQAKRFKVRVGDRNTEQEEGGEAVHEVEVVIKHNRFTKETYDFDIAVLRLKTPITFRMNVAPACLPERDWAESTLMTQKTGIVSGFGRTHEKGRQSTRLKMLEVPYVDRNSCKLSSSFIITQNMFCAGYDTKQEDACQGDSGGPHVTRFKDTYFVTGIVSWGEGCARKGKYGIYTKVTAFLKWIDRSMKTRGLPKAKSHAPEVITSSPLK

[3] = target: Prothrombin (Homo sapiens, UniProt P00734); experiment: The binding affinity towards thrombin obtained from human purified enzymes.
[4] = target: T1, Serine protease 1; experiment: The binding affinity was measured on trypsin obtained from Human purified enzymes
How it was run: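 Inhibition constant against human purified trypsin, in 0.1 M sodium phosphate with 0.2 M NaCl and 0.5% PEG 6000, pH 7.0. Eight inhibitor levels were run, 10 down to 0.00316 µM. Absorbance was read at 405 nm for 30 min. Ki was derived from % activity relative to uninhibited rates using Km and substrate concentration. Duplicate runs alongside internal standards.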

[5] = organism: Oryctolagus cuniculus; experiment: The ID50 value was the 50% inhibition of thrombus formation was measured on rabbits; assay type: functional
How it was run: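 New Zealand rabbits (2-4 kg) under ketamine (50 mg/kg im) plus xylazine (10 mg/kg im). Femoral artery-vein shunt containing silk thread. Compound or saline vehicle given as continuous iv infusion via jugular vein, starting 1 h before shunt flow and continuing throughout (100 min).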

T1 sequence (P07477 whole entry): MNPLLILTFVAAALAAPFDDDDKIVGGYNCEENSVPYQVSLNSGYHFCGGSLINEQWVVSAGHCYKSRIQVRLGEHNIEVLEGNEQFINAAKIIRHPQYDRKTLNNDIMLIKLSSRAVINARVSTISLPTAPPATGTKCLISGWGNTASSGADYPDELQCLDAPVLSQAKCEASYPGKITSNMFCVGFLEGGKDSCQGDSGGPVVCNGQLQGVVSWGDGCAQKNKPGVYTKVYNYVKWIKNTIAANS

| SMILES | Ki [1] [nM] | Ki [2] [nM] | Ki [3] [nM] | Ki [4] [nM] | ID50 [5] [µM/h/kg] |
| --- | --- | --- | --- | --- | --- |
| COC(=O)CC1(C(=O)Nc2ccc(-c3ccccc3C(F)(F)F)cc2)CC(c2cccc(C(=N)N)c2)=NO1 (stereo not given) | 230 | 28 | 1400 | – | – |
| COC(=O)CC1(C(=O)Nc2ccc(-c3ccccc3S(N)(=O)=O)cc2C)CC(c2cccc(C(=N)N)c2)=NO1 (stereo not given) | 300 | 8.8 | 3100 | – | – |
| CC(=O)N[C@H](Cc1ccccc1)C(=O)N1CCC[C@@H]1C(=O)NC(CCCN=C(N)N)B(O)O (single isomer, unassigned; (-)) | – | 40 | – | 55 | – |
| COC(=O)CC1(C(=O)Nc2ccc(-c3ccccc3C)cc2)CC(c2cccc(C(=N)N)c2)=NO1 (stereo not given) | 390 | 210 | 1800 | – | – |
| COC(=O)CC1(C(=O)Nc2ccc(-c3cccc(C(F)(F)F)c3)cc2)CC(c2cccc(C(=N)N)c2)=NO1 (stereo not given) | 570 | 240 | 1200 | – | – |
| COC(=O)CC1(C(=O)Nc2ccc(-c3ccccc3OC)cc2)CC(c2cccc(C(=N)N)c2)=NO1 (stereo not given) | 310 | 62 | 2800 | – | – |
| COC(=O)CC1(C(=O)Nc2ccc(-c3ccccc3S(N)(=O)=O)cc2)CC(c2cccc(C(=N)N)c2)=NO1.O=C(O)C(F)(F)F (single isomer, unassigned; (+)) | 300 | – | > 21000 | – | 2 |
| COC(=O)CC1(C(=O)Nc2ccc(-c3cccc(C)c3)cc2)CC(c2cccc(C(=N)N)c2)=NO1 (stereo not given) | – | 240 | 2100 | – | – |
| COC(=O)CC1(C(=O)Nc2ccc(-c3cccc(OC)c3)cc2)CC(c2cccc(C(=N)N)c2)=NO1 (stereo not given) | 390 | 200 | 2700 | – | – |
| COC(=O)CC1(C(=O)Nc2ncc(-c3ccccc3S(N)(=O)=O)cn2)CC(c2cccc(C(=N)N)c2)=NO1.O=C(O)C(F)(F)F (racemic) | – | – | – | – | 0.4 |
| COC(=O)CC1(C(=O)Nc2ncc(-c3ccccc3S(N)(=O)=O)cn2)CC(c2cccc(C(=N)N)c2)=NO1.O=C(O)C(F)(F)F (stereo in doubt; 34(+)) | 710 | 12 | > 21000 | – | >1.5 |
| COC(=O)CC1(C(=O)Nc2ccc(-c3ccccc3)cc2)CC(c2cccc(C(=N)N)c2)=NO1 (stereo not given) | 470 | 220 | 3500 | – | – |
| COC(=O)CC1(C(=O)Nc2ccc(-c3ccccc3C(=O)OC)cc2)CC(c2cccc(C(=N)N)c2)=NO1 (stereo not given) | 300 | 53 | 2100 | – | – |
| COC(=O)CC1(C(=O)Nc2ncc(-c3ccccc3S(N)(=O)=O)cn2)CC(c2cccc(C(=N)N)c2)=NO1 (stereo in doubt; 31) | 336 | – | 14000 | – | – |
| COC(=O)CC1(C(=O)Nc2ccc(-c3ccccc3SC)cc2)CC(c2cccc(C(=N)N)c2)=NO1 (stereo not given) | 260 | 66 | 1200 | – | – |
| COC(=O)CC1(C(=O)Nc2ccc(-c3cccc(S(N)(=O)=O)c3)cc2)CC(c2cccc(C(=N)N)c2)=NO1 (stereo not given) | 340 | 68 | 3100 | – | – |

The next lines start with results.

| Ki [1] [nM] | Ki [2] [nM] | Ki [3] [nM] | Ki [4] [nM] | SMILES | ID50 [5] [µM/h/kg] |
| --- | --- | --- | --- | --- | --- |
| 25 | 0.96 | – | – | COC(=O)CC1(C(=O)Nc2ccc(-c3ccccc3S(N)(=O)=O)cn2)CC(c2cccc(C(=N)N)c2)=NO1 (stereo in doubt; 30) | – |
| 25 | 0.96 | – | – | COC(=O)CC1(C(=O)Nc2ccc(-c3ccccc3S(N)(=O)=O)cn2)CC(c2cccc(C(=N)N)c2)=NO1.O=C(O)C(F)(F)F (racemic) | 0.3 |
| 17 | 0.83 | 2900 | – | COC(=O)CC1(C(=O)Nc2ccc(-c3ccccc3S(N)(=O)=O)cn2)CC(c2cccc(C(=N)N)c2)=NO1.O=C(O)C(F)(F)F (single isomer, unassigned; (-)) | 0.26 |
| 100 | 4.2 | 600 | – | COC(=O)CC1(C(=O)Nc2ccc(-c3ccccc3S(C)(=O)=O)cc2)CC(c2cccc(C(=N)N)c2)=NO1 (stereo not given) | – |
| 120 | 4.2 | 3800 | – | COC(=O)CC1(C(=O)Nc2ccc(-c3ccccc3S(N)(=O)=O)cc2F)CC(c2cccc(C(=N)N)c2)=NO1 (stereo not given) | – |
| 130 | 7 | 18000 | – | COC(=O)CC1(C(=O)Nc2ccc(-c3ccccc3S(N)(=O)=O)cn2)CC(c2cccc(C(=N)N)c2)=NO1.O=C(O)C(F)(F)F (single isomer, unassigned; (+)) | 0.6 |
| 170 | 2.3 | 8900 | – | COC(=O)CC1(C(=O)Nc2ncc(-c3ccccc3S(N)(=O)=O)cn2)CC(c2cccc(C(=N)N)c2)=NO1.O=C(O)C(F)(F)F (single isomer, unassigned; (-)) | 0.15 |
| 98 | – | 2400 | – | COC(=O)CC1(C(=O)Nc2ccc(-c3ccccc3S(N)(=O)=O)cc2)CC(c2cccc(C(=N)N)c2)=NO1.O=C(O)C(F)(F)F (single isomer, unassigned; (-)) | 0.2 |
| 180 | 19 | 10800 | – | COC(=O)CC1(C(=O)Nc2ccc(-c3ccccc3S(N)(=O)=O)nc2)CC(c2cccc(C(=N)N)c2)=NO1 (stereo not given) | – |
| 121 | – | – | – | COC(=O)CC1(C(=O)Nc2ccc(-c3ccccc3S(N)(=O)=O)cc2)CC(c2cccc(C(=N)N)c2)=NO1.O=C(O)C(F)(F)F (racemic) | 0.6 |
